# Tests used:
# [1] = Solubility at pH 5; assay type: physicochemical; settings: buffer
# Method in brief: (§1)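 Run at 18 °C in 0.01 M potassium phosphate buffer. A saturated suspension was brought to pH 7.4 with 5 M KOH, held overnight, filtered through 0.22 µm, readjusted and refiltered. For pH 5.0, part of the filtrate was acidified with phosphoric acid and refiltered, then diluted with pH 5.0 buffer if opalescent. Samples were diluted in 0.1 M NaOH and concentration read by UV absorbance at 301.5 nm.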
# L1210 = test: Compound was evaluated for inhibition dose required to inhibit the growth of L1210 cells in culture.; assay type: functional; settings: Mus musculus, read-out: ID50 (the source's name)
# [2] = Solubility at pH 7.4; assay type: physicochemical; settings: buffer; method in brief: as §1
# Thymidylate synthase = Thymidylate synthase (Mus musculus, UniProt P07607); test: Inhibitory concentration of compound to inhibit Thymidylate synthase (TS) in L1210 cells at conc. of 200 uM; assay type: cell-based
# Sequence of Thymidylate synthase (P07607 whole entry): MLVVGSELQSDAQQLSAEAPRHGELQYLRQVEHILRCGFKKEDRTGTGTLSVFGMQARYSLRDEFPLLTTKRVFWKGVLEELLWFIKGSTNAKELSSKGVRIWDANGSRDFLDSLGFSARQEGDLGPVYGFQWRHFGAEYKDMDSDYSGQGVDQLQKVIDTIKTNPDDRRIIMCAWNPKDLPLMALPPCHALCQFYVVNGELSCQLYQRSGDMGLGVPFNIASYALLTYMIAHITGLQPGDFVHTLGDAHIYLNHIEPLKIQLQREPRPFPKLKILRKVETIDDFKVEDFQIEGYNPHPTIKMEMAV
# Method in brief: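 Partially purified thymidylate synthase from L1210 leukemia cells; the enzyme assay used (±)-5,10-methylenetetrahydrofolate (5,10-CH2-FH4) cofactor at 200 μM.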
Structure (SMILES),solubility [1] [µg/mL],IC50 (L1210) [nM],solubility [2] [µg/mL],IC50 (Thymidylate synthase) [nM]
C#CCN(Cc1ccc2ncnc(O)c2c1)c1ccc(C(=O)NC(CCC(=O)O)C(=O)O)cc1 (stereo not drawn),43,400,> 107000,
O=C(O)CCC(NC(=O)c1ccc(NCc2ccc3ncnc(O)c3c2)cc1)C(=O)O (stereo not drawn),,400,,
CN(Cc1ccc2nc(N)nc(O)c2c1)c1ccc(C(=O)NC(CCC(=O)O)C(=O)O)cc1 (stereo not drawn),,4500,,360
Nc1nc(O)c2cc(CNc3ccc(C(=O)NC(CCC(=O)O)C(=O)O)cc3)ccc2n1 (stereo not drawn) [DIDEAZAFOLATE],,2700,,
CCN(Cc1ccc2nc(N)nc(O)c2c1)c1ccc(C(=O)NC(CCC(=O)O)C(=O)O)cc1 (stereo not drawn),,9000,,
CCN(Cc1ccc2ncnc(O)c2c1)c1ccc(C(=O)NC(CCC(=O)O)C(=O)O)cc1 (stereo not drawn),,2700,,
C#CCN(Cc1ccc2[nH]c(N)nc(=O)c2c1)c1ccc(C(=O)NC(CCC(=O)O)C(=O)O)cc1 (stereo not drawn),8.6,3400,312,
C=CCN(Cc1ccc2ncnc(O)c2c1)c1ccc(C(=O)NC(CCC(=O)O)C(=O)O)cc1 (stereo not drawn),,2500,,1120
CN(Cc1ccc2ncnc(O)c2c1)c1ccc(C(=O)NC(CCC(=O)O)C(=O)O)cc1 (stereo not drawn),,900,,1060
C=CCN(Cc1ccc2nc(N)nc(O)c2c1)c1ccc(C(=O)NC(CCC(=O)O)C(=O)O)cc1 (stereo not drawn),,6000,,280
